High-throughput results: PubChem BioAssay, Broad Institute
Compounds with a hit are over-represented: about 2.3% of the library has one in this group of screens.
Cneo AK release = Cryptococcus neoformans lysis via adenylate kinase release. C. neoformans lysis, adenylate kinase release luminescence, 4 h; normalised: neutral wells 0, clomiphene wells 100. lysis activity, % at 15 µM. actives 0.2% (n = 360,000). AID 651654;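 active = mean lysis activity across replicates of at least 80%, whatever share of replicates individually reach that level; inactive = mean lysis activity below 80%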
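read-out = cell lysis signal | test system = log-phase Cryptococcus neoformans yeast cells | input = cells at 5 × 10^6 per mL | medium = fresh YPD growth medium | signal = luminescent adenylate kinase detection reagent | timing = 4 h at 37 °C static, read 1 h later | dosing = single dose | controls = Clomiphene as positive lysis control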
Statin myotox sup = suppressors of simvastatin-induced myotoxicity in C2C12 myotubes | ATP luminescence, 48 h; scaled: DMSO 0, geranylgeraniol control 100 | actives 0.78% (n = 330,000) | rescue of ATP level, % at 7.49 µM;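 active = mean ATP rescue above about 67%, or every replicate alone reaching that limit, limit read from the data, passing the limit was not always enough; inconclusive = no clear call, values can overlap the other calls; inactive = mean under the limit and some replicate under it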;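 note: myotubes were challenged with 10 µM simvastatin during compound exposure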
ERp5 inh = inhibitors of human ERp5; ERp5 insulin aggregation, absorbance 650 nm, 90 min; actives 0.05% (n = 350,000); inhibition, % at 9.99 µM; AID 651711; Q15084;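 active = mean replicate inhibition above about 25%, with every replicate also reaching it, limit read from the data, passing the limit was not always enough; inconclusive = only one of those two criteria met; inactive = neither criterion met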
DENV2 CPE = protects cells from dengue virus 2 cytopathic effect; DENV2-infected cells, cytopathic effect rescue, plate reader; CPE inhibition, % at 9.99 µM; actives 1.7% (n = 350,000); AID 651640; in the data active = CPE inhibition above about 20%, passing the limit was not always enough; inconclusive = no clear call, values can overlap the other calls; tested in BHK-21 cells;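 note: 0% = median of neutral control wells and 100% = median of positive control wells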
F508del corr = CFTR F508del correction in bronchial cells | CFBE cells, YFP halide quenching; stimulated with forskolin plus potentiator P3; % fluorescence drop versus neutral controls | activity (quench increase), % at 7.58 µM | actives 0.36% (n = 350,000);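 active = mean added fluorescence quench of at least 8% versus neutral control, with both replicates also reaching 8%; inconclusive = only one of the mean or replicate conditions met; inactive = mean below 8% and not both replicates reaching 8%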;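 note: cells transiently co-express mutant CFTR-F508del with the halide-sensitive YFP; corrector assay measuring rescue of mutant channel to the surface after 24 h compound exposure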
PDI turbidity = inhibitors of human protein disulfide isomerase; P07237; PDI insulin aggregation turbidity, A650, 90 min; inhibition, % at 10 µM; actives 0.052% (n = 350,000);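 active = mean inhibition across replicates of 30% or more, whatever share of single replicates reach that level; inconclusive = mean inhibition below 30% while every single replicate reaches 30%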
Target sequence (P07237 whole entry, looked up): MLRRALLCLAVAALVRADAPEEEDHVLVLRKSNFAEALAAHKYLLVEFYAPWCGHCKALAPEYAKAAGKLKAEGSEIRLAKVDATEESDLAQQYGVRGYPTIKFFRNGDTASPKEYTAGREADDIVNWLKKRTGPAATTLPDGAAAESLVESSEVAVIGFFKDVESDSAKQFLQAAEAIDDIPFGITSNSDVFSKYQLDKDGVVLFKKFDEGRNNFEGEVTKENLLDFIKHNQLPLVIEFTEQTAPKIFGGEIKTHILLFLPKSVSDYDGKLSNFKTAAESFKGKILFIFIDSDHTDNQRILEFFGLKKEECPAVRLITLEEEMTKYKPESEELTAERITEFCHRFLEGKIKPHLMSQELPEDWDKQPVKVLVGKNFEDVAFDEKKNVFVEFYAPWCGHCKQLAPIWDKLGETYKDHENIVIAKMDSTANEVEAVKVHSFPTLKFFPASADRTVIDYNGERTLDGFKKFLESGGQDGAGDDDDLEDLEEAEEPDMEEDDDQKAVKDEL
Starred values were filed as active, the others as inactive; ? = inconclusive; . = no result given; ! = repeats disagree.

SMILES	Cneo AK release	Statin myotox sup	ERp5 inh	DENV2 CPE	F508del corr	PDI turbidity
CCCCN(CCCC)S(=O)(=O)c1ccc(OC)c2ncccc12	0.1	65.7*	.	.	.	-4.9
Cc1nn(C)cc1NC(=O)C[C@H]1CC[C@@H]2[C@H](COc3ccc(NC(=O)NC(C)C)cc3C(=O)N2C)O1	51.2	-0.8	-4.0	32.6*	0.8	.
CN1C(=O)c2cc(NC(=O)c3cccc(F)c3)ccc2OC[C@H]2O[C@@H](CC(=O)NCC3CC3)CC[C@H]21	.	.	4.0	20.6*	-0.1	.
Cc1nn(C)c(Cl)c1/C=C/C(=O)O	.	.	-7.5	2.1	1.5	0.2
CC(C)NC(=O)N(C)C[C@@H]1Oc2ccc(NS(=O)(=O)c3cccs3)cc2CC(=O)N([C@@H](C)CO)C[C@@H]1C	-0.4	-1.6	-12.2	21.6*	-1.1	.
COc1ccc(S(=O)(=O)Nc2ccc3c(c2)CC(=O)N([C@H](C)CO)C[C@@H](C)[C@H](CN(C)C(=O)NC2CCCCC2)O3)cc1	0.0	-17.8	0.1	3.3	-1.5	.
CC(C)NC(=O)CN1C(=O)NC(CCc2ccccc2)C1=O (stereo not drawn)	1.2	114.2*	.	.	.	0.0
CNC[C@H]1Oc2ccc(NS(=O)(=O)c3ccc(Cl)cc3)cc2CC(=O)N([C@@H](C)CO)C[C@@H]1C	-1.6	-3.0	1.4	27.1*	-2.9	.
COc1cc(OC)cc(C(=O)NC(=S)Nc2ccc3oc(=O)ccc3c2)c1	-0.1	1.4	.	-1.2	9.6*	-10.2
O=C(c1cccs1)N1CCN(C2CCN(Cc3ccccc3)CC2)CC1	-3.3	100.9*	.	.	.	13.3
COCC(=O)N1CC2(C1)[C@@H](c1ccccc1)[C@@H](CO)N2C(=O)c1ccccc1	.	.	2.3	26.6*	-1.8	.
Cc1ccc(Cn2c([N+](=O)[O-])cnc2C)cc1	-0.2	.	.	.	.	0.1
COCCCNc1nccn2ccnc12	4.6	3.5	3.5	4.2	-3.1	13.2
Cc1ccc(-c2ccc([C@H]3[C@H](CO)N4C(=O)CN(C(=O)c5cccnc5)C[C@@H]34)cc2)cc1	.	.	3.5	-7.0	-0.1	.
COC(=O)C1=C(C)N(Cc2cccc(C(F)(F)F)c2)C(=NCC2CC2)NC1c1ccc(F)cc1 (stereo not drawn)	.	.	5.0	61.2*	1.6	.
CCCNC(=O)C[C@@H]1CC[C@@H]2[C@@H](COc3ccc(NC(=O)C4CCCC4)cc3C(=O)N2C)O1	-0.6	-12.5	-4.0	1.6	-2.2	.
CC(=O)NCc1ccc(C(=O)COC(=O)COc2ccccc2)s1	-1.1	-5.6	2.2	-8.0	-2.3	8.3
CC[C@@H]1C=C(C(=O)O)[C@H](c2ccc3c(c2)OCO3)N1S(=O)(=O)c1ccc(C)cc1	4.6	2.6	3.1	15.7	-1.7	-2.7
CCS(=O)(=O)N1CC2(C1)[C@H](c1ccccc1)[C@@H](CO)N2C(=O)C1CCCC1	.	.	-0.3	-0.8	-0.7	.
COc1ccc2c(c1)c(C(=O)OCCN(C)C)c(C)n2C	-1.1	104.6*	.	.	.	2.9
CC1CCN(C(c2ccccc2)c2nnnn2C(C)(C)C)CC1 (stereo not drawn)	2.1	105.7*	.	.	.	-1.9
CCN1C(=O)[C@H]2[C@@H](c3ccc(-c4ccc(Cl)c(Cl)c4)cc3)N[C@@](C)(C(=O)OC)[C@H]2C1=O	1.0	-27.2	2.9	?	8.2*	-4.3
Cc1cc(Cl)c(S(=O)(=O)Nc2ccc3c(c2)OCO3)cc1OCC(=O)NC1CCCCC1	2.2	-6.1	.	.	.	14.5
CCCNC(=O)N1CC2(C1)[C@H](c1ccccc1)[C@H](CO)N2C(=O)C1CCCC1	.	.	-2.7	-6.4	2.2	.
COc1ccc2c3c([nH]c2c1)[C@H](CO)N(C(=O)c1ccc(F)cc1)CC31CN(Cc2cccnc2)C1	.	.	2.3	44.6*	-2.1	.
SMILES	Cneo AK release	Statin myotox sup	ERp5 inh	DENV2 CPE	F508del corr	PDI turbidity
C[C@@H]1CN([C@H](C)CO)C(=O)c2cc(C3=CCCCC3)cnc2O[C@H]1CN(C)C(=O)c1ccccn1	-2.5	-6.9	1.7	-11.2	-0.6	.
O=S(=O)(c1cccc(F)c1)N1CCN(C(=S)NCC2CCCO2)CC1 (stereo not drawn)	0.5	0.1	8.0	-7.5	0.9	-4.3
CC(C)(Oc1ccc(Cl)cc1)C(=O)NCc1ccco1	-2.2	122.8*	.	.	.	2.3
Nc1[nH]c(C(=O)c2ccc(Br)cc2)c(-c2ccc(Cl)cc2)c1C(=O)NCCc1c[nH]c2ccccc12	.	.	2.7	44.0*	-1.7	.
CO[C@@H]1CN(C)C(=O)c2ccc(NS(C)(=O)=O)cc2OC[C@H](C)N(Cc2cccnc2)C[C@@H]1C	-5.6	6.4	-1.8	26.2*	2.1	.
Cc1ccc(NC(=O)C2(c3ccccc3)CC2(Cl)Cl)cc1C (stereo not drawn)	-1.1	143.1*	.	.	.	0.4
Cc1ccc(S(=O)(=O)N(CC(=O)NCc2ccccc2Cl)C(=O)N2CCN(C)CC2)cc1	.	-5.0	4.9	-4.0	-1.0	-1.0
CCCNC(=O)N1CC2(CN(C)C2)c2c([nH]c3cc(OC)ccc23)[C@@H]1CO	.	.	.	5.4	-2.5	.
N#CC(C#N)=C1C=C2C=C(N3CCCCCC3)CCC2CC1 (stereo not drawn)	.	.	-0.7	-3.6	66.6*	1.7
CCN1C(=O)[C@H]2[C@@H](c3ccc(-c4ccc(Cl)c(Cl)c4)c(OC)c3)N[C@@](C)(C(=O)OC)[C@H]2C1=O	-2.7	-10.5	-8.6	-12.4	-1.0	-3.0
NS(=O)(=O)c1ccc(CNc2ccc3ccccc3n2)cc1	-4.3	-8.1	-0.6	7.6	8.7*	6.1
